Test results published in ChEMBL document CHEMBL1135830, “NMR-based modification of matrix metalloproteinase inhibitors with improved bioavailability” (J Med Chem, 2002).

How the values were obtained:
[1] = molecular target: T1, Stromelysin-1 (Homo sapiens, UniProt P08254); experiment: Inhibition of Stromelysin (MMP-3); parameters: species or system Rattus norvegicus
[2] = molecular target: T1, Stromelysin-1; experiment: Binding to stromelysin (MMP-3) in place of acetohydroxamic acid.; parameters: species or system Rattus norvegicus
How it was run: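 Binding detected by sensitivity-enhanced 15N HSQC on uniformly 15N-labeled stromelysin catalytic domain (residues 81-256), 0.3 mM protein in H2O/D2O 9:1 Tris buffer 50 mM pH 7.0, 20 mM CaCl2, 0.05% sodium azide. Ligands added from perdeuterated DMSO, screened at 25.0 mM each; spectra with versus without compound compared for shifts at 500 MHz.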

[3] = test system: Rattus norvegicus; experiment: Bioavailability after peroral administration at 30 mg/kg against Stromelysin in rat; format: ADME, organism-based
How it was run: (§1)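 Rats (4 per compound, across two studies) dosed orally at 30 mg/kg in hydroxypropyl methyl cellulose. Tail-vein blood drawn at intervals over 7 h, deproteinated with 2 volumes methanol containing 0.1% acetic acid. Drug level in the extract quantified by bioassay against recombinant stromelysin.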

[4] = molecular target: T1, Stromelysin-1; experiment: Binding to stromelysin (MMP-3) in the presence of 1-Napthohydroxamate; parameters: species or system Rattus norvegicus
How it was run: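 Catalytic domain of stromelysin (residues 81-256), uniformly ¹⁵N-labeled, at 0.3 mM in H₂O/D₂O (9/1) with 50 mM Tris pH 7.0, 20 mM CaCl₂ and 0.05% sodium azide. Compounds were added from perdeuterated DMSO solutions. Binding was detected as changes in sensitivity-enhanced ¹⁵N HSQC spectra (500 MHz), recorded with and without compound.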

[5] = molecular target: T1, Stromelysin-1; experiment: Binding to stromelysin (MMP-3) in the presence of acetohydroxamic acid; parameters: species or system Rattus norvegicus
How it was run: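 Uniformly 15N-labeled stromelysin catalytic domain (residues 81-256) at 0.3 mM in 50 mM Tris, pH 7.0, H2O/D2O 9/1, with 20 mM CaCl2 and 0.05% sodium azide. Sensitivity-enhanced 15N HSQC spectra were recorded at 500 MHz with and without compound added in perdeuterated DMSO. Binding was read from changes in the HSQC spectrum.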

[6] = Cmax was determined; format: ADME, organism-based; conditions: in vivo; how it was run: as §1
[7] = Half-life period was determined; format: ADME; how it was run: as §1

T1 sequence (P08254 whole entry): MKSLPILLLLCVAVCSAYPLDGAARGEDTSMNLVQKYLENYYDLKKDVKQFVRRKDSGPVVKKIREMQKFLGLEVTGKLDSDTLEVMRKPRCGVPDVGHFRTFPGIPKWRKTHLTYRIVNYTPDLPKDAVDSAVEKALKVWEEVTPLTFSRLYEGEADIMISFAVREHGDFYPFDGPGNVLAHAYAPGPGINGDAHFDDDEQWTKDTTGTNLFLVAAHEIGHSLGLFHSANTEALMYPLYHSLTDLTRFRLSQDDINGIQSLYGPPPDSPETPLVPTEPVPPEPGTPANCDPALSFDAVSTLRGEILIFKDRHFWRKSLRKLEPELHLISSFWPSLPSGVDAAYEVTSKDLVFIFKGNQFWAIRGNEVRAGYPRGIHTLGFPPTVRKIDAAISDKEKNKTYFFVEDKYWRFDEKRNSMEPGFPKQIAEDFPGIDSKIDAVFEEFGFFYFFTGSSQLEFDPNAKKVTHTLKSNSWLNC

Work on `N#CCc1cccc(-c2ccc(S(=O)(=O)CCOc3ccc4ccccc4c3C(=O)NO)cc2)c1` yielded an IC50 [1] of 0.062 µM.

With `COc1ccc(-c2ccc(S(=O)(=O)NCCc3ccc4ccccc4c3C(=O)NO)cc2)cc1` the IC50 [1] was 10 µM.

For `CC(=O)c1ccccn1`, the Kd [2] was > 25000 µM.

With `O=C(CC(=O)C(F)(F)F)c1ccccc1` the Kd [2] was > 25000 µM.

With `NC(=O)NO` [HYDROXYUREA] the Kd [2] was > 25000 µM.

With `O=C(O)c1ccccc1O` [SALICYLIC ACID] the Kd [2] was > 25000 µM.

Compound `O=C(NO)c1ccccc1` [BENZOHYDROXAMATE] has a Kd [2] of 7000 µM.

With `CCOC(=O)CC(=O)C(F)(F)F` the Kd [2] was > 25000 µM.

`N#Cc1ccc(-c2ccc(OCCCOc3ccc4ccccc4c3C(=O)NO)cc2)cc1` showed an IC50 [1] of 10 µM.

In the case of `NC(=O)c1ccccc1O` [SALICYLAMIDE], the Kd [2] is reported as > 25000 µM.

`N#Cc1ccc(-c2ccc(OCCC(=O)NO)cc2)cc1` showed an IC50 [3] of 0.057 µM.

For `N#Cc1ccc(-c2ccc(OCc3ccc4ccccc4c3C(=O)NO)cc2)cc1`, the IC50 [1] was > 10 µM.

`O=C(O)CCS` [MERCAPTOPROPIONIC ACID] gave a Kd [2] of 3000 µM.

Compound `Oc1ccc(-c2ccc(O)cc2)cc1` has a Kd [4] of 150 µM.

Work on `c1ccc(-c2ccncc2)cc1` yielded a Kd [4] of 900 µM.

In the case of `SCc1cccs1`, the Kd [2] is reported as 150 µM.

`O=C(NO)c1cccc2ccccc12` gave an IC50 [1] of 50 µM and a Kd [2] of 50 µM.

With `CCOC(=O)NO` [ETHYL HYDROXYCARBAMATE] the Kd [2] was > 25000 µM.

With `N#Cc1ccc(-c2ccc(O)cc2)cc1` the Kd [5] was < 50 µM and the Kd [4] was < 50 µM.

Compound `N#Cc1ccc(-c2ccc(OCCOc3ccc4ccccc4c3C(=O)NO)cc2)cc1` has a Cmax [6] of 28 µM, an IC50 [3] of 0.34 µM and a half-life [7] of 2 h.
